Shown are actives, neighbours in structure and some others; about 3.9% of the full set was active somewhere.
FID counter: fluorescent intercalator displacement, NS3 helicase counter-screen | inhibition, % at 7.9 µM | 290,000 tested, 0.17% active | DNA fluorescent intercalator displacement, fluorescence; in the data active = inhibition above about 37%;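 also: 0% = vehicle and 100% = reference compound; higher means more ethidium bromide displaced from hairpin DNA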
NS3 helicase inh: HCV NS3 helicase inhibition; inhibition, % at 10.9 µM; 290,000 tested, 0.56% active; NS3 helicase DNA unwinding, Cy5 molecular beacon fluorescence;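 active = inhibition above the mean of all tested compounds plus 3 SD, set per campaign, cut at about 35% in these data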;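 also: 0% = DMSO wells and 100% = thioflavine S control wells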
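Test system: hepatitis C virus NS3 helicase domain fragment enzyme. Also added: annealed dual-labelled DNA beacon duplex, ATP-started. Timing: 60 min unwinding reaction at 25 °C after ATP addition. Technique: Cy5 fluorescence. Measure: % inhibition of unwinding.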
HCV core dimer: HCV core protein dimerization inhibition; TR-FRET GST/Flag-core106 dimerization, 1536-well; inhibition, % at 5 µM; 300,000 tested, 0.33% active; AID 1899;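 active = inhibition above the mean of all tested compounds plus 3 SD, set per screening campaign, cut at about 45% in these data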
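Assay system: GST-tagged and Flag-tagged HCV core protein residues 1-106 / Times: compound-protein-antibody incubation 4 h at 22.5 °C / Signal: time-resolved FRET, ex 340 nm, em 617 and 671 nm / Evaluation: % inhibition based on acceptor/donor emission ratio / Benchmarks: wells lacking GST-core106 and wells with excess unlabelled core106 / Repeats: singlicate, one well per compound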
HSF1 inh: HSF1 inhibition; activity change, negative = inhibition, % at 7.5 µM (by protocol); NIH3T3-HGL HSE-luciferase, MG132-induced, luminescence 8 h; active compounds read low; 300,000 tested, 0.77% active;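 active = more than half of replicate wells show activity change below -50%, luminescence cut by over half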;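 also: luciferase reports HSF-1 transcriptional activity via heat shock element; 0% = median of DMSO wells and -100% = zero luminescence signal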
HSF1 activator: increases HSF-1 driven luciferase reporter signal; NIH3T3-HGL HSF-1 luciferase reporter, MG132, 8 h; 100% = twice DMSO control signal; activation, % at 9 µM; 300,000 tested, 1.7% active; AID 504408;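 active = mean replicate activation of at least 50% with a set share of replicates each reaching 50%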;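 also: 0% = median of the neutral control wells and 100% = twice that signal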
HSP90 refold inh: HSP90 refolding inhibition in rabbit reticulocyte lysate. luciferase refolding luminescence, 3 h. inhibition, % at 5.6 µM. 290,000 tested, 0.91% active;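 active = inhibition above the screen-wide mean plus 3 SD, computed separately per campaign, cut at about 16% in these data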;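 also: 0% = DMSO wells and 100% = 60 µM geldanamycin wells; inhibitors lower the luminescence because luciferase stays unfolded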
HSP90 confirm: HSP90 inhibition, confirmation assay. shares compounds with HSP90 refold inh. rabbit reticulocyte lysate, luciferase refolding luminescence, 3 h. inhibition, % at 5.9 µM. 2,300 tested, 64% active. AID 1846; in the data active = inhibition above about 18%;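 also: 0% = vehicle wells and 100% = reference inhibitor wells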
FLuc counter: counter-screen for HSP90 inhibitors: inhibitors of firefly luciferase; AID 1847; shares compounds with HSP90 refold inh; inhibition, % at 5.9 µM; purified native firefly luciferase, luminescence; 2,300 tested, 48% active;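 active = inhibition above the mean inhibition of all tested sample wells plus 3 SD, cut at about 10% in these data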;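 also: 0% = DMSO with luciferase and 100% = wells lacking luciferase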
Target sequence (P08659 whole entry, looked up): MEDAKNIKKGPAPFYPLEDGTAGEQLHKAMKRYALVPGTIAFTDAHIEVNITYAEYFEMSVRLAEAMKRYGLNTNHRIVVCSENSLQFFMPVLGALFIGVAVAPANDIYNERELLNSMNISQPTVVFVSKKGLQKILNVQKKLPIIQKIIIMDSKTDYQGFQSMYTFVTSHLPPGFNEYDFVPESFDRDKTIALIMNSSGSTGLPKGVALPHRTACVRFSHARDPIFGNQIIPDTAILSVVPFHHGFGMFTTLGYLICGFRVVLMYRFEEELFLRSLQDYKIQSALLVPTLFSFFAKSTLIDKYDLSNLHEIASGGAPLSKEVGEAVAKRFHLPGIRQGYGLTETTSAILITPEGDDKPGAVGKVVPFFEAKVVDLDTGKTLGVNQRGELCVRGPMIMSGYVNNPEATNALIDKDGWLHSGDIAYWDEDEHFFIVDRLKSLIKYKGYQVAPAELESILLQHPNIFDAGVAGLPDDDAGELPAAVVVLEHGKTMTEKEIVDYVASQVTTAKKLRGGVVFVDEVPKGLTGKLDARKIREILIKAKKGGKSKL
* hit, by the source's call.

CCC(C)c1ccc(NC(=O)c2ccco2)cc1 (stereo unspecified) was read as FID counter -13.6, NS3 helicase inh 7.1, HSF1 inh -4.4, HSF1 activator 8.3, HSP90 refold inh 41.5*, HSP90 confirm 68.9* and FLuc counter 63.2*.
`OCC[C@@H]1C[C@H](O)[C@@H](O)[C@@]2(CCc3ccccc3CO2)O1` gave FID counter -4.9, NS3 helicase inh 13.7, HCV core dimer -10.3, HSF1 inh -10.4, HSF1 activator -10.9 and HSP90 refold inh -6.7.
For CC(=O)NC(c1ccccc1)c1cc(Cl)c2cccnc2c1O (stereo unspecified) the results were FID counter -19.2, NS3 helicase inh 27.5, HCV core dimer -3.3, HSF1 inh -82.8*, HSF1 activator -83.5, HSP90 refold inh 18.2*, HSP90 confirm 15.3 and FLuc counter -2.0.
Screening Cc1ccc(-c2nnc(SCC(=O)Nc3ccccc3F)o2)cc1 returned FID counter -2.5, NS3 helicase inh -9.3, HCV core dimer -0.3, HSF1 inh -53.8*, HSF1 activator -60.1, HSP90 refold inh 53.7*, HSP90 confirm 30.7* and FLuc counter 28.9*.
For CC1Cc2cc(/C(O)=C3/C(=O)C(=O)N(CCN4CCOCC4)C3c3cccc(O)c3)ccc2O1 (stereo unspecified) the results were FID counter -6.9, NS3 helicase inh -2.7, HCV core dimer 2.1, HSF1 inh -8.8, HSF1 activator 14.6, HSP90 refold inh 18.4*, HSP90 confirm 18.4* and FLuc counter 7.5.
For CNc1c(N)c(=O)oc2ccccc12 the results were FID counter -1.2, NS3 helicase inh -4.8, HCV core dimer -7.5, HSF1 inh 10.5, HSF1 activator 34.1 and HSP90 refold inh -0.3.
Screening COc1cc(/C=C2\C(=O)N(CCC#N)N=C2C)c(Br)cc1OC(C)C returned FID counter -1.4, NS3 helicase inh -12.9, HCV core dimer 0.8, HSF1 inh 2.9, HSF1 activator 9.2, HSP90 refold inh 17.6*, HSP90 confirm 1.6 and FLuc counter 4.2.
For O=C(O)C(=O)/C(=C\c1ccc(Cl)cc1)c1ccc2ccccc2n1 the results were FID counter -0.1, NS3 helicase inh -2.6, HCV core dimer -4.3, HSF1 inh 10.2, HSF1 activator 29.7, HSP90 refold inh 22.0*, HSP90 confirm -4.2 and FLuc counter -5.0.
`CCN(CC)C(=O)c1cc(C(C)(C)C)c(O)c(C(C)(C)C)c1` gave FID counter -14.0, NS3 helicase inh 6.4, HCV core dimer -6.8, HSF1 inh -5.5, HSF1 activator 16.0 and HSP90 refold inh -2.0.
Screening CCCC(=NC(C)CC)C1=C(O)CC(c2ccccc2)CC1=O (stereo unspecified) returned FID counter -32.1, NS3 helicase inh -11.0, HCV core dimer 7.5, HSF1 inh 4.1, HSF1 activator 37.8, HSP90 refold inh 24.2*, HSP90 confirm 6.1 and FLuc counter 5.4.
For COc1cccc(N=Nc2c(N)[nH][nH]c2=O)c1 the results were FID counter -6.8, NS3 helicase inh -6.0, HCV core dimer -34.0, HSF1 inh 7.9, HSF1 activator 13.0 and HSP90 refold inh -1.5.
Screening CC1(C(=O)N2CCN(Cc3ccccc3Cl)CC2)CC1(Cl)Cl (stereo unspecified) returned FID counter -24.3, NS3 helicase inh -1.7, HCV core dimer -3.7, HSF1 inh 10.7, HSF1 activator 6.7, HSP90 refold inh 19.1*, HSP90 confirm -6.4 and FLuc counter -16.0.
`O=Cc1ccc(-c2ccc(C(=O)O)cc2)o1` gave FID counter -7.0, NS3 helicase inh -4.3, HCV core dimer 0.5, HSF1 inh -5.5, HSF1 activator -4.8, HSP90 refold inh 17.1*, HSP90 confirm 9.6 and FLuc counter 1.2.
For O=C(Nc1ccc(NC(=O)c2ccccc2F)cn1)c1ccco1 the results were FID counter -8.0, NS3 helicase inh -1.2, HCV core dimer 7.1, HSF1 inh -1.8, HSF1 activator -6.3, HSP90 refold inh 28.2*, HSP90 confirm 51.8* and FLuc counter 35.7*.
Screening CCCCC(=O)Nc1nc(C)c(-c2csc(Nc3ccccc3OC)n2)s1 returned FID counter -3.0, NS3 helicase inh -8.3, HCV core dimer -2.8, HSF1 inh 2.8, HSF1 activator -2.9 and HSP90 refold inh 3.0.
`CCOC(=O)N1CCC(N2C(=O)c3ccccc3C2Nc2cccnc2)CC1` (stereo unspecified) gave FID counter -21.0, NS3 helicase inh 5.9, HCV core dimer -0.6, HSF1 inh -7.7, HSF1 activator -0.9 and HSP90 refold inh -2.5.
`O=C(/C=C/c1cccc([N+](=O)[O-])c1)NC(=S)Nc1ccccc1C(=O)O` gave FID counter -14.1, NS3 helicase inh 18.5 and HSP90 refold inh 2.9.
For CC1Cc2cc(/C(O)=C3/C(=O)C(=O)N(CC4CCCO4)C3c3ccco3)ccc2O1 (stereo unspecified) the results were FID counter -16.8, NS3 helicase inh -2.8, HCV core dimer 5.0, HSF1 inh -55.6*, HSF1 activator -66.9, HSP90 refold inh 22.4*, HSP90 confirm 8.1 and FLuc counter 11.5*.
For O=C(O)C(Cc1ccc(Cl)cc1)Sc1nc2ccccc2[nH]1 (stereo unspecified) the results were FID counter -22.8, NS3 helicase inh 13.7, HSF1 inh 2.0, HSF1 activator 9.8 and HSP90 refold inh 7.8.
Screening O=C(N/N=C\c1ccc(-c2ccccc2[N+](=O)[O-])o1)C1COc2cc3ccccc3cc2O1 (stereo unspecified) returned FID counter -9.2, NS3 helicase inh 15.5, HCV core dimer 30.3, HSF1 inh -4.7, HSF1 activator 1.4, HSP90 refold inh 22.0*, HSP90 confirm 15.5 and FLuc counter -4.0.
Screening O=C(CSc1nc2ccccc2c(=O)[nH]1)NCc1ccc(Cl)cc1 returned FID counter -5.7, NS3 helicase inh 3.2, HCV core dimer 1.2, HSF1 inh 0.1, HSF1 activator -14.6 and HSP90 refold inh 0.0.
`CC(C)(C)C(=O)Cn1ncc(Cl)c(Cl)c1=O` gave FID counter 0.6, NS3 helicase inh 11.0, HSF1 inh -0.1, HSF1 activator 15.4 and HSP90 refold inh 3.2.
Screening O=C(c1ccc(-c2cccc(Cl)c2Cl)o1)N1CCOCC1 returned FID counter -25.4, NS3 helicase inh -2.3, HCV core dimer 0.4, HSF1 inh 16.3, HSF1 activator inconclusive and HSP90 refold inh -2.6.
